Three compounds from ChEMBL document CHEMBL1129608, “Phosphodiester amidates of allenic nucleoside analogues: anti-HIV activity and possible mechanism of action” (J Med Chem, 1996) can be followed below.

Data set [1] deals with ATH-8 cell line. In words: Compound was evaluated for the inhibition of replication and cytopathic effect of HIV-1 in ATH8 cells. It is filed as functional, cell-based, Homo sapiens. The method in brief: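 ATH8 (CD4+) cells, 2 × 10⁵, were exposed to HIV-1 LAI (500 TCID50) for 45 min and then cultured with compound. Total viable cells were counted on day 7. Percent protection was calculated as viable cells (infected plus drug minus infected alone) divided by (uninfected minus infected alone) × 100. Cytotoxicity was 100 × (1 − viable cells with drug / viable cells alone).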

For data set [2], the system named is L1210. The experiment in a line: Compound was evaluated for the clonogenic assay with murine leukemia L1210 cells. It is filed as functional. Conditions: Mus musculus, read-out: ID50 (the source's name).
For data set [3], the system named is ATH-8 cell line. In words: Compound was evaluated for the cytotoxicity in ATH8 cells. Conditions: Homo sapiens.
The nature of data set [4]: Kinetic hydrolysis catalyzed by pig liver esterase at pH 7.4 and 37 degree C. It is filed as ADME, Sus scrofa. Summed up:
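Substrate at 2.2 × 10⁻³ M in 0.02 M Na₂HPO₄, pH 7.4, with pig liver esterase (200 units per 1 mL), stirred at 37 °C. Aliquots were taken at set times and analysed by reverse-phase C18 HPLC (water–CH₃CN gradient) to follow loss of substrate and give the half-life.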

Data set [5] can be described thus: Kinetic hydrolysis catalyzed by pig liver esterase at pH 9.8. It is filed as ADME, Sus scrofa.
Data set [6] can be described thus: Kinetic hydrolysis catalyzed by pig liver esterase at pH 1.2. It is filed as ADME, Sus scrofa.
Data set [7] deals with L1210 (Mus musculus). In words: Compound was evaluated for the inhibitory activity in a clonogenic assay with murine leukemia L1210 cells.

For `Nc1ncnc2c1ncn2C=C=CCO`, the midpoint of the response in data set [1] (Homo sapiens, ATH-8), the EC50, lay at 14 µM. Also, the results for the IC50 in data set [2] and in data set [3] were 150 µM and 3 µM, respectively.

In the case of `COC(=O)C(C)NP(=O)(OCC=C=Cn1cnc2c(N)ncnc21)Oc1ccccc1` (stereo in doubt; 2a), the figures for the half-life in data set [4], in data set [5] and in data set [6] were 8.5 h, 2.52 h and 24.4 h, respectively. Also, in data set [1] (ath-8), the midpoint of the response, the EC50, lay at 0.88 µM. The compound also gave an ID50 in data set [7] greater than 300 µM.

In data set [1] (ath-8), `COC(=O)C(C)NP(=O)(OCC=C=Cn1cnc2c(N)ncnc21)Oc1ccccc1` (stereo in doubt; 4a) came in with an EC50 of 0.21 µM.
